Activity calls are given as the source filed them. The rule behind the calls is not given here.
Key:
[1] = target: T1, Bromodomain testis-specific protein (Homo sapiens, UniProt Q58F21); assay: Inhibition of BI-BODIPY binding to BRDT bromodomain 1 (29 to 134 residues) (unknown origin) expressed in Escherichia coli BL21(DE3) up to 1000 uM by fluorescence polarization assay
[2] = target: T2, Bromodomain-containing protein 4 (Homo sapiens, UniProt O60885); assay: Inhibition of BI-BODIPY binding to BRD4 bromodomain 1 (42 to 168 residues)(unknown origin) expressed in Escherichia coli BL21(DE3) up to 1000 uM by fluorescence polarization assay
[3] = target: T1, Bromodomain testis-specific protein; assay: Inhibition of BI-BODIPY binding to BRDT bromodomain 1 (29 to 134 residues) (unknown origin) expressed in Escherichia coli BL21(DE3) by fluorescence anisotropy assay
[4] = target: T2, Bromodomain-containing protein 4; assay: Inhibition of BI-BODIPY binding to BRD4 bromodomain 1 (42 to 168 residues)(unknown origin) expressed in Escherichia coli BL21(DE3) by fluorescence anisotropy assay
Procedure, shortened: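 Competition fluorescence anisotropy in 50 mM Tris, 100 mM NaCl, pH 7.4, 4 mM CHAPS, 0.5% DMSO; BrdT also contains 3 mM DTT. Tracer BI-BODIPY is at 0.025 μM. Protein is set at the level giving 80% tracer bound. Ex 485/em 535. A four-parameter IC50 is converted to Ki by a Cheng-Prusoff variant, from ≥3 independent experiments.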

[5] = target: T1, Bromodomain testis-specific protein; assay: Binding affinity to BRDT bromodomain 1 (29 to 134 residues)(unknown origin) expressed in Escherichia coli BL21(DE3) assessed as change in melting temperature at 150 uM at 25 to 75 degC after 5 mins by SYPRO orange dye based differential scanning fluorimetric analysis
Procedure, shortened: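 DSF with 10 μM BrdT(1) in 50 mM HEPES pH 7.5, 100 mM NaCl, with 5x SYPRO Orange. The 8-point dose range is 1250–9 μM at 2.5% DMSO, run in duplicate. After 5 min at 25 °C, samples are heated from 25 to 75 °C in 0.2 °C steps. Tm is the peak of the negative first derivative. ΔTm is taken against the DMSO control. Plates with Z' below 0.5 are excluded.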

MM1.S [6] = assay: Cytotoxicity against human MM1S cells assessed as reduction in cell viability after 72 hrs by MTT assay; format: functional, cell-based
[7] = target: T2, Bromodomain-containing protein 4; assay: Binding affinity to 5FW-labeled BRD4 bromodomain 1 (unknown origin) expressed in Escherichia coli BL21(DE3) by PrOF NMR spectroscopic analysis
Procedure, shortened: (§1)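 BrdT samples also contain 3 mM DTT. Spectra recorded with compound present and absent at 500 MHz, 90° flip angle, 0.7 s relaxation delay, 0.1 s acquisition, 500 transients. The read-out is broadening or shift of the binding-pocket Trp resonance.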

[8] = target: T1, Bromodomain testis-specific protein; assay: Inhibition of BRDT bromodomain 2 (unknown origin) by fluorescence anisotropy assay
MM1.S [9] = assay: Cytotoxicity against human MM1S cells assessed as reduction in cell viability up to 10 uM after 72 hrs by MTT assay; format: functional, cell-based
Procedure, shortened: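 MM1.S cells are grown in RPMI-1640 with 10% FBS at 37 °C and 5% CO2. About 20,000 cells per well are exposed to compound or 0.1% DMSO vehicle for 72 h, with 6 replicates per concentration. MTT (2 mg/ml) is added for 3 h at 37 °C and formazan is dissolved in DMSO. A540 is read and IC50 is fitted.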

[10] = target: T2, Bromodomain-containing protein 4; assay: Binding affinity to 5FW-labeled BRD4 bromodomain 1 (unknown origin) up to 600 uM by PrOF NMR spectroscopic analysis; procedure, shortened: as §1
[11] = target: T2, Bromodomain-containing protein 4; assay: Inhibition of BRD4 bromodomain in human MM1S cells assessed as upregulation of p21Cip1 levels up to 10 uM after 6 hrs by Western blot analysis; format: cell-based
Procedure, shortened: (§2)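 MM1.S cells (1×10^6 per well) are treated with increasing inhibitor concentrations for 6 h, then lysed with protease/phosphatase inhibitors and 5 mM EDTA at 4 °C. Lysates are resolved by SDS-PAGE and immunoblotted for c-Myc and p21Cip1, with vinculin as loading reference and chemiluminescent detection.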

[12] = target: T2, Bromodomain-containing protein 4; assay: Inhibition of BRD4 bromodomain in human MM1S cells assessed as reduction in c-Myc levels up to 10 uM after 6 hrs by Western blot analysis; format: cell-based; procedure, shortened: as §2

Row | Structure (SMILES) | IC50 [3] [µM] | Ki [4] [µM] | Ki [3] [µM] | ΔTm [5] [°C] | further results
1 | CCn1c2c(c(=O)[nH]c1=O)C(c1ccc(C)cc1)C(C(=O)OC)=C(C)N2 (centres undefined) |  |  |  |  | inhibition [1]: inactive; inhibition [2]: inactive
2 | O=c1[nH]c(=O)n(CC2CCCO2)c2nccc(-c3ccco3)c12 (centres undefined) | 130 |  |  |  | 
3 | C=CCN1CC2=C(C1=O)C(c1ccc(C)cc1)c1c(n(CC)c(=O)[nH]c1=O)N2 (centres undefined) | 2.2 | 14 |  |  | IC50 [4]: 0.63 µM
4 | CCn1c2c(c(=O)n(C)c1=O)C(c1ccc(C)cc1)C1=C(COC1=O)N2 (centres undefined) |  | > 40 | > 40 |  | 
5 | CCn1c2c(c(=O)[nH]c1=O)C(c1ccc(C)cc1)C1=C(CCC1=O)N2 (centres undefined) |  | 10 | 23 | 0.06 | 
6 | CCn1c2c(c(=O)[nH]c1=O)C(c1ccc(C)cc1)C1=C(CN(CCc3ccc(OC)cc3)C1=O)N2 (centres undefined) | 1 | 0.1 | 0.2 |  | IC50 [4]: 0.48 µM; IC50 (MM1.S [6]): 2.1 µM
7 | CCCn1c2c(c(=O)[nH]c1=O)C(c1ccccc1)C1=C(COC1=O)N2 (centres undefined) |  | 1.2 | 2.4 | 0.14 | 
8 | Cc1ccc(C2C3=C(COC3=O)Nc3c2c(=O)[nH]c(=O)n3C2CC2)cc1 (centres undefined) |  | > 40 | > 40 | 0.06 | 
9 | COc1ccc(C2C3=C(COC3=O)Nc3c2c(=O)n(C)c(=O)n3C)cc1 (centres undefined) |  |  | > 40 | -0.48 | 
10 | CCn1c2c(c(=O)[nH]c1=O)C(c1ccc(C)cc1)C1=C(CN(CCc3ccc(O)cc3)C1=O)N2 (centres undefined) | 0.76 | 0.11 | 0.2 |  | IC50 [4]: 0.39 µM; Activity [7]: Active
11 | Cc1ccc(C2C3=C(COC3=O)Nc3c2c(=O)n(C)c(=O)n3C)cc1 (centres undefined) |  |  | > 40 | -0.46 | 
12 | CCn1c2c(c(=O)[nH]c1=O)C(c1ccc(C)cc1)C1=C(CN(CCc3ccccc3)C1=O)N2 (centres undefined) | 1 | 0.14 | 0.22 |  | IC50 [4]: 1 µM; IC50 (MM1.S [6]): 1.2 µM
13 | Cc1ccc(C2C3=C(COC3=O)Nc3c2c(=O)[nH]c(=O)n3CC(F)(F)F)cc1 (centres undefined) |  | 0.16 | 0.85 | -0.54 | Ki [8]: ≤ 0.45 µM; Activity (MM1.S [9]): inactive; Activity [10]: Active; inhibition [11]: inactive; inhibition [12]: inactive
14 | CCn1c2c(c(=O)[nH]c1=O)C(c1ccc(Cl)cc1)C1=C(COC1=O)N2 (centres undefined) |  | 0.3 | 1.1 | 1.4 | 
15 | O=c1[nH]c(=O)c2c([nH]1)[nH]/c(=N/CCO)n2Cc1cccc2ccccc12 | 87 |  |  |  | 
16 | CCn1c(=O)n(CC)c2cc(C=O)ccc21 | 140 |  |  |  | 

— ChEMBL document CHEMBL4014334, “BET Bromodomain Inhibitors with One-Step Synthesis Discovered from Virtual Screen” (J Med Chem, 2017)
